# Most compounds without a hit are left out; they make up all but 1.2% or so of the library.
# TPT1 inh = C. albicans TPT1 enzyme inhibition; recombinant caTPT1, FP RNA substrate dephosphorylation; inhibition, % at 5 µM; hit rate 0.81% among 300,000;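 active means inhibition above the mean of all tested compounds plus 3 SD, set per screening campaign, cut at about 24% in these data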
# HNF4A DNA FP = change in binding of human HNF4 alpha to DNA; HNF4a-FITC DNA binding, fluorescence polarization, 1 h; activity change, % at 10 µM; hit rate 0.3% among 360,000; AID 1224865; in the data active means activity change above about 30%, passing the limit was not always enough
# Rtt109 HAT inh = blocks Candida albicans Rtt109/Vps75 acetyltransferase activity; purified Rtt109/Vps75, ThioGlo CoA-SH fluorescence, 4 h; inhibition, % at 34.9 µM; Q5AAJ8; AID 540336; hit rate 0.16% among 330,000;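 active means inhibition of at least 50% in every replicate; inconclusive means best replicate reaches 50% inhibition but some replicates fall short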
# CSN inh = inhibitors of human CSN-mediated cullin deneddylation; Q92905; Purified CSN, SCF-Nedd8-OG deneddylation, fluorescence polarization; inhibition, % at 12.5 µM; hit rate 0.38% among 360,000;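 active means pattern-corrected inhibition above about 35%, with an unprinted fluorescence ratio check between 0.5 and 1.5, limit read from the data, passing the limit was not always enough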
#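 Assay system: purified human Csn5 enzyme expressed in HEK293T cells; measure: % inhibition; also added: SCFSkp2-Nedd8OG substrate at 10 nM final; technique: fluorescence polarization; times: reaction 90 min, room temperature; medium: Tris buffer pH 7.5, NaCl, DTT, Tween-20, trehalose, ovalbumin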
# CSN5 deneddyl = Csn5 (human) deneddylation inhibition, single-concentration validation. Csn5 deneddylation of SCF-Nedd8OG, fluorescence polarization, 90 min. inhibition, % at 16.6 µM. hit rate 62% among 540. shares compounds with CSN inh. AID 720654; in the data active means inhibition above about 50%
# MMP-2 counter = counter-screen for CSN deneddylation inhibitors: human MMP-2 inhibition | shares compounds with CSN inh | recombinant MMP-2, FRET substrate fluorescence, 60 min | inhibition, % at 16.6 µM | hit rate 33% among 540 | AID 720655;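 active means corrected plate-normalized z-score of 5 or more, or -5 or less, or inhibition of 15% or more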
# Target sequence (P08253 whole entry, looked up): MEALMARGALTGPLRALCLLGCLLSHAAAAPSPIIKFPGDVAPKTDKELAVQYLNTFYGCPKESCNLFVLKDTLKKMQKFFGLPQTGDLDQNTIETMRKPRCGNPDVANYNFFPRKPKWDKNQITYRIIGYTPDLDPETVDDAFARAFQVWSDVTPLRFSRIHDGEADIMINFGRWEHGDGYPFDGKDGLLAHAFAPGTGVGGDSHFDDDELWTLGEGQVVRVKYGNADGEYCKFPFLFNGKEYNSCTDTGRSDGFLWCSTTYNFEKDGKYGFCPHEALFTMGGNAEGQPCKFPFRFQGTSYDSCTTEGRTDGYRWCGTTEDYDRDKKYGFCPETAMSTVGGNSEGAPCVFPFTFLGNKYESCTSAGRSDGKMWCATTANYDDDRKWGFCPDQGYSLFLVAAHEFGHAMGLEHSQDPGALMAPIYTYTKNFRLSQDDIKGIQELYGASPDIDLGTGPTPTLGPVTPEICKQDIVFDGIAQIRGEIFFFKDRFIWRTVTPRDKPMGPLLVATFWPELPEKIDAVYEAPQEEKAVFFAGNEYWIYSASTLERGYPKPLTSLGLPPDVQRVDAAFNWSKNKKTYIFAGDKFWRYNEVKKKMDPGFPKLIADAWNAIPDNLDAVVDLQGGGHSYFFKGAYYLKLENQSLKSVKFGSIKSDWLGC
# Thrombin counter = thrombin (bovine) inhibition, counter-screen for CSN hits; bovine thrombin cleavage of Ub4-pepOG, fluorescence polarization; inhibition, % at 16.6 µM; hit rate 49% among 540; shares compounds with CSN inh;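 active means inhibition at or above a set limit, with a fluorescence interference ratio between 0.5 and a set maximum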
# Numbers stand for hits; n = inactive; u = inconclusive; x = no result shown; ! = not active in a repeat.
SMILES,TPT1 inh,HNF4A DNA FP,Rtt109 HAT inh,CSN inh,CSN5 deneddyl,MMP-2 counter,Thrombin counter
CC(C)c1ccc(OCC(=O)Nc2ccc3oc(=O)ccc3c2)cc1,n,n,n,n,x,x,x
COc1cc(OC)cc(C(=O)c2c(C)c(C#N)c3ccccn23)c1,x,n,n,n,x,x,x
O=C(Nc1ccc(Br)cc1)C1CCCN(C2=NS(=O)(=O)c3ccccc32)C1 (centres undefined),x,n,n,n,x,x,x
CCCCOc1ccc(C(=O)NCC(=O)N2CCN(C/C=C/c3ccccc3)CC2)cc1,x,n,x,n,x,x,x
O=C(O)c1ccc(-n2cccc2/C=C2/NC(=O)N(c3ccccc3)C2=O)cc1,n,n,n,36.2,71.0,20.3,n
O=C(CCN1C(=O)/C(=C/c2ccco2)SC1=S)Nc1ccc(O)cc1C(=O)O,x,n,n,43,77,n,n
CCCCNC1=CC(=O)C(=O)c2ccccc21,n,n,n,48.0,86.7,n,n
CCN1/C(=C/c2ccc3cc(C)cc(C)c3[n+]2CC)Sc2cc(C)ccc21,x,151,82,81,n,64,23
CN(Cc1ccccc1)/C(=N/O)c1cccc(Cl)c1,n,n,n,n,x,x,x
CCN1/C(=C\c2ccc3cc(C)ccc3[n+]2CC)Sc2cc(C)c(C)cc21,x,107,u,66,n,20,113
COc1ccc2nc(C)cc(N/N=C/c3ccc(F)cc3)c2c1,n,n,n,44.7,92.5,15.6,n
O=C(O)CN1C(=O)/C(=C\c2ccc(OC(=O)c3ccco3)cc2)SC1=S,n,73,n,54,82,n,68
CCOn1c(=O)c[n+]([O-])c2ccccc21,n,n,n,n,x,x,x
NC(=O)C1CCN(C(=O)c2cccc(S(=O)(=O)N3CCCC3)c2)CC1,x,n,n,n,x,x,x
CCCCn1c(NS(=O)(=O)c2ccc(C)cc2)c(S(=O)(=O)c2ccccc2)c2nc3ccccc3nc21,n,n,x,69.3,101.0,n,n
CCNc1nc(-c2cc(C)n(Cc3ccco3)c2C)cs1,n,n,n,n,x,x,x
c1ccc(C2CCC(N3CCN(c4ccccc4)CC3)CC2)cc1 (centres undefined),n,n,n,n,x,x,x
O=C1Nc2cc(C(=O)NCCN3CCCCCC3)ccc2S/C1=C\c1ccccc1,n,n,n,n,x,x,x
N#C/C(=C\c1c(N2CCCCCC2)nc2ccccn2c1=O)C(=O)NCc1ccco1,n,n,n,n,x,x,x
O=C(O)c1ccc(-n2cccc2/C=C2/SC(=O)N(CC(=O)N3CCCC3)C2=O)cc1,n,n,n,43.4,x,30.8,n
Cc1cc(N2CCN(c3ccc([N+](=O)[O-])c4cccnc34)CC2)c2ccccc2n1,n,n,n,59.4,105.2,n,n
COc1ccc(C(C#N)=Cc2ccccc2OC)cc1,x,n,x,n,x,x,x
O=[N+]([O-])c1ccccc1N/N=C/c1c[nH]c2ccccc12,n,n,n,n,x,x,x
COc1ccc(C2=NN(c3ccc(C=O)cc3)C(c3ccccc3)C2)cc1 (centres undefined),n,x,x,x,x,x,x
O=C1C(=O)c2cccnc2-c2ncccc21,x,n,x,59,n,n,n
SMILES,TPT1 inh,HNF4A DNA FP,Rtt109 HAT inh,CSN inh,CSN5 deneddyl,MMP-2 counter,Thrombin counter
COCCNC(=O)C[C@H]1C[C@H]2c3cc(NS(=O)(=O)c4ccc(F)cc4)ccc3O[C@H]2[C@H](CO)O1,x,n,x,n,x,x,x
CCN(CC(=O)Nc1ccccc1C(F)(F)F)C(=O)CSCc1ccc(C)cc1,n,n,n,n,x,x,x
CCOC(=O)NC(=O)CSc1ccc(S(=O)(=O)N(C)C2CCCCC2)cn1,x,n,n,n,x,x,x
CC1(c2ccccc2)NC(=O)N(CC(=O)NCC2CCCO2)C1=O (centres undefined),x,n,n,n,x,x,x
O=C(CN1CCCC1)Nc1nc(-c2ccc(Cl)cc2)cs1,x,n,x,n,x,x,x
O=C(O)CN1C(=O)/C(=C/c2ccc(SCc3ccccc3)o2)SC1=S,x,n,n,87,88,n,96
Cc1cc(-c2csc(NC(=O)c3ccc(=O)[nH]c3)n2)c(C)n1Cc1ccco1,n,n,n,39.6,98.4,n,n
CN(CCc1ccccc1)C(=O)c1cccc(NC(=O)Cc2cccc(NC(=O)C3CCCN(C(=O)c4ccccc4)C3)c2)c1 (centres undefined),x,n,n,n,x,x,x
COc1cc(/C=C2/C(=O)NN(c3ccc(Cl)c(Cl)c3)C2=O)cc([N+](=O)[O-])c1O,n,n,n,n,x,x,x
CC1(C)CC(=O)C=C(C#CC2(O)CCCCC2)C1,x,n,x,n,x,x,x
O=[N+]([O-])c1ccc(NN=Cc2cccc([N+](=O)[O-])c2)cc1,x,n,n,n,x,x,x
CCOc1ccc(C(=O)Nc2cc(-c3nc4ccccc4[nH]3)ccc2Cl)cc1[N+](=O)[O-],n,n,n,111,x,n,n
CCc1nc(N)c(C#N)c(-c2ccc(F)cc2)c1C,n,n,n,n,x,x,x
CC(=O)NC1=NC(=O)/C(=C/c2cc(C)n(-c3cccc(C(=O)O)c3)c2C)S1,x,49.3,n,60.7,n,15.8,52.9
CCNC(=O)c1cc2c(=O)n3cccc(C)c3nc2n(Cc2ccc(C)cc2)c1=N,n,n,n,n,x,x,x
CNc1ccc(Br)cc(C(=O)/C=C/c2ccc3c(c2)OCO3)c1=O,n,n,n,43.9,70.6,n,20.2
O=C(NCc1cccs1)c1ccc(CS(=O)Cc2cccc(Cl)c2)o1 (centres undefined),n,n,n,n,x,x,x
O=C(O)CCCCCN1C(=O)/C(=C/c2cn(-c3ccccc3)nc2-c2cccs2)SC1=S,x,n,n,92,82,n,22
Cc1ccc(-n2cccc2/C=C2\C(=N)N3N=C(c4ccco4)SC3=NC2=O)cc1,n,n,n,61.2,n,18.8,n
CCOc1ccccc1NC(=O)CCNC(=O)C1CCN(S(=O)(=O)c2ccccc2)CC1,x,n,x,n,x,x,x
CC(=O)NN1C(=O)/C(=C\c2ccc(Cl)cc2)SC1=S,n,n,n,n,x,x,x
Cn1nc(-c2ccccn2)nc2c(=O)n(C)c(=O)nc1-2,n,153,n,57,n,n,n
CCCc1ccc(S(=O)(=O)N/N=C(/C)c2ccc3c(c2)OCO3)cc1,x,n,n,n,x,x,x
Cc1cc(/C=N/NC(=O)C(O)(c2ccccc2)c2ccccc2)c(C)n1-c1cccc(C(=O)O)c1,n,n,n,40.8,59.1,n,n
C[n+]1cccc2c(Br)ccc([O-])c21,n,n,n,45,103,n,n
SMILES,TPT1 inh,HNF4A DNA FP,Rtt109 HAT inh,CSN inh,CSN5 deneddyl,MMP-2 counter,Thrombin counter
CC(=O)NN1C(=O)/C(=C/c2ccc(Br)o2)SC1=S,n,60.2,n,51.4,96.2,18.8,34.1
CC1C(=O)CC(c2ccccc2)NC1c1ccccc1 (centres undefined),n,n,n,n,x,x,x
Cc1nc(S/C(=C\c2ccc(-c3ccc(C(=O)O)c(Cl)c3)o2)C(=O)O)n[nH]1,x,n,n,73,x,19,n
CCN(CC)CCN(Cc1cc2cc3c(cc2[nH]c1=O)OCO3)C(=S)NC,n,n,n,n,x,x,x
CCc1cc(=O)oc2cc(C)c(CN3CCCC3)c(O)c12,n,n,n,37.1,89.4,n,n
COc1cccc(/C=C/C(=O)OCC(=O)NC2CC2)c1OC,x,n,n,n,x,x,x
